Experimental data as given in ChEMBL document CHEMBL4689842, “EUbOPEN Chemogenomics Library wave 1” (2021).

Tests used:
HEK-293T = assay: Multiplex assay against HEK293T; type: toxicity, cell-based; details: human;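 as to Population Tubulin-Different-Phenotype (%): share of the cells with healthy nuclei that show this phenotype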
How it was run: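 Values for tubulin, mitochondrial-mass and membrane-permeability phenotypes are per cents of cells with healthy nuclei. These cells were identified by CellPathfinder machine-learning gating of live cells that had been stained at seeding with Hoechst33342, BioTracker Green Microtubule Cytoskeleton Dye, MitoTracker Red and Annexin V Alexa Fluor 680 and imaged on a CQ1 microscope at 37°C and 5% CO2 after compound addition. The gating first set Hoechst high-intensity objects apart from normal cells, then split normal cells into healthy, pyknosed or fragmented nuclei, and pyknosed cells into mitotic or apoptotic.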

Fibroblast = assay: Incucyte cell viability with human fibroblast; type: toxicity, cell-based; details: 10 µM, compound concentration 10 uM; also: filed as whole numbers so only -1 and 0 and 1 occur
[1] = 12 h, 1 µM, compound concentration 1 uM, replicate 1
[2] = 12 h, 1 µM, compound concentration 1 uM, replicate 2
[3] = 12 h, 10 µM, compound concentration 10 uM, replicate 1
[4] = 12 h, 10 µM, compound concentration 10 uM, replicate 2
[5] = 24 h, 1 µM, compound concentration 1 uM, replicate 1
[6] = 24 h, 1 µM, compound concentration 1 uM, replicate 2
[7] = 24 h, 10 µM, compound concentration 10 uM, replicate 1
[8] = 24 h, 10 µM, compound concentration 10 uM, replicate 2
[9] = 48 h, 1 µM, compound concentration 1 uM, replicate 1
[10] = 48 h, 1 µM, compound concentration 1 uM, replicate 2
[11] = 48 h, 10 µM, compound concentration 10 uM, replicate 1
[12] = 48 h, 10 µM, compound concentration 10 uM, replicate 2

Structure (SMILES): CCCc1cc(C)[nH]c(=O)c1CNC(=O)c1cc(-c2ccc(N3CCN(C(C)C)CC3)nc2)cc2c1cnn2C(C)C
- Population Apoptotic (%) (HEK-293T; [1]): 63%
- Population Fragmented Nuclei (%) (HEK-293T; [1]): 13%
- Population Healthy Nuclei (%) (HEK-293T; [1]): 25%
- Population Hoechst High Intensity Objects (%) (HEK-293T; [1]): 13%
- Population Membrane Permeable-Phenotype (%) (HEK-293T; [1]): 9%
- Population Mitochondria Different-Phenotype (%) (HEK-293T; [1]): 97%
- Population Mitotic Cells (%) (HEK-293T; [1]): 36%
- Population Normal (%) (HEK-293T; [1]): 86%
- Population Pyknosed Nuclei (%) (HEK-293T; [1]): 60%
- Population Tubulin-Different-Phenotype (%) (HEK-293T; [1]): 86%
- Total Cell Count (HEK-293T; [1]): 193
- Population Apoptotic (%) (HEK-293T; [2]): 51%
- Population Fragmented Nuclei (%) (HEK-293T; [2]): 4%
- Population Healthy Nuclei (%) (HEK-293T; [2]): 27%
- Population Hoechst High Intensity Objects (%) (HEK-293T; [2]): 3%
- Population Membrane Permeable-Phenotype (%) (HEK-293T; [2]): 3%
- Population Mitochondria Different-Phenotype (%) (HEK-293T; [2]): 87%
- Population Mitotic Cells (%) (HEK-293T; [2]): 48%
- Population Normal (%) (HEK-293T; [2]): 96%
- Population Pyknosed Nuclei (%) (HEK-293T; [2]): 67%
- Population Tubulin-Different-Phenotype (%) (HEK-293T; [2]): 94%
- Total Cell Count (HEK-293T; [2]): 200
- Population Apoptotic (%) (HEK-293T; [3]): 94%
- Population Fragmented Nuclei (%) (HEK-293T; [3]): 9%
- Population Healthy Nuclei (%) (HEK-293T; [3]): 20%
- Population Hoechst High Intensity Objects (%) (HEK-293T; [3]): 20%
- Population Membrane Permeable-Phenotype (%) (HEK-293T; [3]): 2%
- Population Mitochondria Different-Phenotype (%) (HEK-293T; [3]): 97%
- Population Mitotic Cells (%) (HEK-293T; [3]): 5%
- Population Normal (%) (HEK-293T; [3]): 79%
- Population Pyknosed Nuclei (%) (HEK-293T; [3]): 69%
- Population Tubulin-Different-Phenotype (%) (HEK-293T; [3]): 89%
- Total Cell Count (HEK-293T; [3]): 231
- Population Apoptotic (%) (HEK-293T; [4]): 96%
- Population Fragmented Nuclei (%) (HEK-293T; [4]): 5%
- Population Healthy Nuclei (%) (HEK-293T; [4]): 12%
- Population Hoechst High Intensity Objects (%) (HEK-293T; [4]): 8%
- Population Membrane Permeable-Phenotype (%) (HEK-293T; [4]): 11%
- Population Mitochondria Different-Phenotype (%) (HEK-293T; [4]): 94%
- Population Mitotic Cells (%) (HEK-293T; [4]): 3%
- Population Normal (%) (HEK-293T; [4]): 91%
- Population Pyknosed Nuclei (%) (HEK-293T; [4]): 82%
- Population Tubulin-Different-Phenotype (%) (HEK-293T; [4]): 100%
- Total Cell Count (HEK-293T; [4]): 151
- Population Apoptotic (%) (HEK-293T; [5]): 79%
- Population Fragmented Nuclei (%) (HEK-293T; [5]): 11%
- Population Healthy Nuclei (%) (HEK-293T; [5]): 26%
- Population Hoechst High Intensity Objects (%) (HEK-293T; [5]): 17%
- Population Membrane Permeable-Phenotype (%) (HEK-293T; [5]): 4%
- Population Mitochondria Different-Phenotype (%) (HEK-293T; [5]): 97%
- Population Mitotic Cells (%) (HEK-293T; [5]): 20%
- Population Normal (%) (HEK-293T; [5]): 82%
- Population Pyknosed Nuclei (%) (HEK-293T; [5]): 62%
- Population Tubulin-Different-Phenotype (%) (HEK-293T; [5]): 97%
- Total Cell Count (HEK-293T; [5]): 190
- Population Apoptotic (%) (HEK-293T; [6]): 57%
- Population Fragmented Nuclei (%) (HEK-293T; [6]): 2%
- Population Healthy Nuclei (%) (HEK-293T; [6]): 52%
- Population Hoechst High Intensity Objects (%) (HEK-293T; [6]): 3%
- Population Membrane Permeable-Phenotype (%) (HEK-293T; [6]): 6%
- Population Mitochondria Different-Phenotype (%) (HEK-293T; [6]): 94%
- Population Mitotic Cells (%) (HEK-293T; [6]): 42%
- Population Normal (%) (HEK-293T; [6]): 96%
- Population Pyknosed Nuclei (%) (HEK-293T; [6]): 45%
- Population Tubulin-Different-Phenotype (%) (HEK-293T; [6]): 94%
- Total Cell Count (HEK-293T; [6]): 239
- Population Apoptotic (%) (HEK-293T; [7]): 91%
- Population Fragmented Nuclei (%) (HEK-293T; [7]): 15%
- Population Healthy Nuclei (%) (HEK-293T; [7]): 16%
- Population Hoechst High Intensity Objects (%) (HEK-293T; [7]): 19%
- Population Mitochondria Different-Phenotype (%) (HEK-293T; [7]): 96%
- Population Mitotic Cells (%) (HEK-293T; [7]): 8%
- Population Normal (%) (HEK-293T; [7]): 80%
- Population Pyknosed Nuclei (%) (HEK-293T; [7]): 68%
- Population Tubulin-Different-Phenotype (%) (HEK-293T; [7]): 77%
- Total Cell Count (HEK-293T; [7]): 236
- Population Apoptotic (%) (HEK-293T; [8]): 98%
- Population Fragmented Nuclei (%) (HEK-293T; [8]): 4%
- Population Healthy Nuclei (%) (HEK-293T; [8]): 20%
- Population Hoechst High Intensity Objects (%) (HEK-293T; [8]): 14%
- Population Membrane Permeable-Phenotype (%) (HEK-293T; [8]): 3%
- Population Mitochondria Different-Phenotype (%) (HEK-293T; [8]): 100%
- Population Mitotic Cells (%) (HEK-293T; [8]): 1%
- Population Normal (%) (HEK-293T; [8]): 85%
- Population Pyknosed Nuclei (%) (HEK-293T; [8]): 74%
- Population Tubulin-Different-Phenotype (%) (HEK-293T; [8]): 81%
- Total Cell Count (HEK-293T; [8]): 151
- Population Apoptotic (%) (HEK-293T; [9]): 75%
- Population Fragmented Nuclei (%) (HEK-293T; [9]): 19%
- Population Healthy Nuclei (%) (HEK-293T; [9]): 46%
- Population Hoechst High Intensity Objects (%) (HEK-293T; [9]): 9%
- Population Membrane Permeable-Phenotype (%) (HEK-293T; [9]): 0%
- Population Mitochondria Different-Phenotype (%) (HEK-293T; [9]): 96%
- Population Mitotic Cells (%) (HEK-293T; [9]): 24%
- Population Normal (%) (HEK-293T; [9]): 90%
- Population Pyknosed Nuclei (%) (HEK-293T; [9]): 33%
- Population Tubulin-Different-Phenotype (%) (HEK-293T; [9]): 86%
- Total Cell Count (HEK-293T; [9]): 241
- Population Apoptotic (%) (HEK-293T; [10]): 69%
- Population Fragmented Nuclei (%) (HEK-293T; [10]): 6%
- Population Healthy Nuclei (%) (HEK-293T; [10]): 68%
- Population Hoechst High Intensity Objects (%) (HEK-293T; [10]): 2%
- Population Membrane Permeable-Phenotype (%) (HEK-293T; [10]): 1%
- Population Mitochondria Different-Phenotype (%) (HEK-293T; [10]): 77%
- Population Mitotic Cells (%) (HEK-293T; [10]): 30%
- Population Normal (%) (HEK-293T; [10]): 97%
- Population Pyknosed Nuclei (%) (HEK-293T; [10]): 25%
- Population Tubulin-Different-Phenotype (%) (HEK-293T; [10]): 91%
- Total Cell Count (HEK-293T; [10]): 327
- Population Apoptotic (%) (HEK-293T; [11]): 95%
- Population Fragmented Nuclei (%) (HEK-293T; [11]): 20%
- Population Healthy Nuclei (%) (HEK-293T; [11]): 10%
- Population Hoechst High Intensity Objects (%) (HEK-293T; [11]): 28%
- Population Membrane Permeable-Phenotype (%) (HEK-293T; [11]): 5%
- Population Mitochondria Different-Phenotype (%) (HEK-293T; [11]): 94%
- Population Mitotic Cells (%) (HEK-293T; [11]): 4%
- Population Normal (%) (HEK-293T; [11]): 71%
- Population Pyknosed Nuclei (%) (HEK-293T; [11]): 68%
- Population Tubulin-Different-Phenotype (%) (HEK-293T; [11]): 61%
- Total Cell Count (HEK-293T; [11]): 241
- Population Apoptotic (%) (HEK-293T; [12]): 98%
- Population Fragmented Nuclei (%) (HEK-293T; [12]): 5%
- Population Healthy Nuclei (%) (HEK-293T; [12]): 31%
- Population Hoechst High Intensity Objects (%) (HEK-293T; [12]): 27%
- Population Membrane Permeable-Phenotype (%) (HEK-293T; [12]): 2%
- Population Mitochondria Different-Phenotype (%) (HEK-293T; [12]): 100%
- Population Mitotic Cells (%) (HEK-293T; [12]): 1%
- Population Normal (%) (HEK-293T; [12]): 72%
- Population Pyknosed Nuclei (%) (HEK-293T; [12]): 62%
- Population Tubulin-Different-Phenotype (%) (HEK-293T; [12]): 55%
- Total Cell Count (HEK-293T; [12]): 148
- Growth Rate (Fibroblast; 0 h, replicate number 2, timepoint 0 hours): 0
- Growth Rate (Fibroblast; 6 h, replicate number 1, timepoint 6 hours): 0
- Growth Rate (Fibroblast; 12 h, replicate number 1, timepoint 12 hours): 0
- Growth Rate (Fibroblast; 12 h, replicate number 2, timepoint 12 hours): 1
- Growth Rate (Fibroblast; 18 h, replicate number 1, timepoint 18 hours): 0
- Growth Rate (Fibroblast; 24 h, replicate number 1, timepoint 24 hours): 0
